Experimental data from ChEMBL document CHEMBL1926569, “Novel (E)-1-(4-methyl-2-(alkylamino)thiazol-5-yl)-3-arylprop-2-en-1-ones as potent antimicrobial agents” (2011).
In brackets after ≈: the same amount, converted by molar mass.

Assays:
Staphylococcus aureus [1] = test: Antibacterial activity against Staphylococcus aureus ATCC 6538 after 24 hrs by microdilution method; format: functional; details: ATCC 6538, 24 h
Method in brief: (§1)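 Broth microdilution in 96-well plates. Bacterial suspensions were adjusted in sterile saline to 1.0 × 10⁵ CFU/ml, prepared daily and kept at 4 °C. Compound was added to LB broth with 1.0 × 10⁴ CFU per well and shaken at 160 rpm for 24 h at […] (so in the source). MIC is the lowest concentration with no visible growth under a binocular microscope. OD655 was also read. Duplicate, repeated three times.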

Bacillus cereus [2] = test: Antibacterial activity against clinical isolate of Bacillus cereus after 24 hrs by microdilution method; format: functional; method in brief: as §1
Micrococcus flavus [3] = test: Antibacterial activity against Micrococcus flavus ATCC 10240 after 24 hrs by microdilution method; format: functional; details: ATCC 10240, 24 h; method in brief: as §1
Listeria monocytogenes [4] = test: Antibacterial activity against Listeria monocytogenes NCTC 7973 after 24 hrs by microdilution method; format: functional; details: NCTC 7973, 24 h; method in brief: as §1
Pseudomonas aeruginosa [5] = test: Antibacterial activity against Pseudomonas aeruginosa ATCC 27853 after 24 hrs by microdilution method; format: functional; details: ATCC 27853, 24 h; method in brief: as §1
Salmonella typhimurium [6] = test: Antibacterial activity against Salmonella Typhimurium ATCC 13311 after 24 hrs by microdilution method; format: functional, Salmonella enterica subsp. enterica serovar Typhimurium; details: Salmonella enterica, ATCC 13311, 24 h; method in brief: as §1
Escherichia coli [7] = test: Antibacterial activity against Escherichia coli ATCC 35210 after 24 hrs by microdilution method; format: functional; details: ATCC 35210, 24 h; method in brief: as §1
Enterococcus faecalis [8] = test: Antibacterial activity against Enterococcus faecalis isolated from human after 24 hrs by microdilution method; format: functional; method in brief: as §1
Staphylococcus aureus [9] = test: Antibacterial activity against Staphylococcus aureus ATCC 6538 incubated for 24 hrs followed by serial sub-cultivation for 24 hrs by microdilution method; format: functional; details: ATCC 6538, 24 h
Method in brief: (§2)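 MBC: after the 24 h LB broth microdilution (1.0 × 10⁴ CFU per well, 160 rpm), wells were serially sub-cultured into fresh broth plates and incubated a further 24 h. MBC is the lowest concentration with no visible growth, taken as 99.5% killing of the original inoculum. Duplicate, repeated three times.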

Bacillus cereus [10] = test: Antibacterial activity against clinical isolate of Bacillus cereus incubated for 24 hrs followed by serial sub-cultivation for 24 hrs by microdilution; format: functional; method in brief: as §2
Micrococcus flavus [11] = test: Antibacterial activity against Micrococcus flavus ATCC 10240 incubated for 24 hrs followed by serial sub-cultivation for 24 hrs by microdilution; format: functional; details: ATCC 10240, 24 h; method in brief: as §2
Listeria monocytogenes [12] = test: Antibacterial activity against Listeria monocytogenes NCTC 7973 incubated for 24 hrs followed by serial sub-cultivation for 24 hrs by microdilution; format: functional; details: NCTC 7973, 24 h; method in brief: as §2
Pseudomonas aeruginosa [13] = test: Antibacterial activity against Pseudomonas aeruginosa ATCC 27853 incubated for 24 hrs followed by serial sub-cultivation for 24 hrs by microdilution; format: functional; details: ATCC 27853, 24 h; method in brief: as §2
Salmonella typhimurium [14] = test: Antibacterial activity against Salmonella Typhimurium ATCC 13311 incubated for 24 hrs followed by serial sub-cultivation for 24 hrs by microdilution; format: functional, Salmonella enterica subsp. enterica serovar Typhimurium; details: Salmonella enterica, ATCC 13311, 24 h; method in brief: as §2
Escherichia coli [15] = test: Antibacterial activity against Escherichia coli ATCC 35210 incubated for 24 hrs followed by serial sub-cultivation for 24 hrs by microdilution; format: functional; details: ATCC 35210, 24 h; method in brief: as §2
Enterococcus faecalis [16] = test: Antibacterial activity against Enterococcus faecalis isolated from human incubated for 24 hrs followed by serial sub-cultivation for 24 hrs by microdilution; format: functional; method in brief: as §2
Aspergillus ochraceus [17] = test: Antifungal activity against Aspergillus ochraceus ATCC 12066 after 72 hrs by serial dilution technique; format: functional; details: ATCC 12066, 72 h
Method in brief: (§3)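 Modified microdilution in 96-well plates. Fungi were kept on malt agar at 4 °C. Spores were washed off in sterile 0.85% saline with 0.1% Tween 80. Compounds were dissolved at 1 mg/ml in 5% DMSO with 0.1% Tween 80 and added to malt broth with inoculum. Plates were shaken at 160 rpm for 72 h at 28 °C. Duplicate, repeated three times.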

Aspergillus niger [18] = test: Antifungal activity against Aspergillus niger ATCC 6275 after 72 hrs by serial dilution technique; format: functional; details: ATCC 6275, 72 h; method in brief: as §3
Aspergillus flavus [19] = test: Antifungal activity against Aspergillus flavus ATCC 9643 after 72 hrs by serial dilution technique; format: functional; details: ATCC 9643, 72 h; method in brief: as §3
Talaromyces funiculosus [20] = test: Antifungal activity against Penicillium funiculosum ATCC 36839 after 72 hrs by serial dilution technique; format: functional; details: ATCC 36839, 72 h; method in brief: as §3
Penicillium ochrochloron [21] = test: Antifungal activity against Penicillium ochrochloron ATCC 9112 after 72 hrs by serial dilution technique; format: functional; details: ATCC 9112, 72 h; method in brief: as §3
Trichoderma viride [22] = test: Antifungal activity against Trichoderma viride IAM 5061 after 72 hrs by serial dilution technique; format: functional; details: IAM 5061, 72 h; method in brief: as §3
Candida albicans [23] = test: Antifungal activity against Candida albicans isolated from human after 72 hrs by serial dilution technique; format: functional; method in brief: as §3
Aspergillus ochraceus [24] = test: Antifungal activity against Aspergillus ochraceus ATCC 12066 incubated for 72 hrs followed by serial sub-cultivation for 72 hrs by serial dilution technique; format: functional; details: ATCC 12066, 72 h
Method in brief: (§4)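 MFC: material from 72 h malt broth microdilution wells was serially sub-cultured into fresh broth plates and incubated a further 72 h at 28 °C. Fungicidal concentration is taken from growth after sub-culture. Duplicate, repeated three times.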

Aspergillus fumigatus [25] = test: Antifungal activity against Aspergillus fumigatus isolated from human incubated for 72 hrs followed by serial sub-cultivation for 72 hrs by serial dilution technique; format: functional; method in brief: as §4
Aspergillus niger [26] = test: Antifungal activity against Aspergillus niger ATCC 6275 incubated for 72 hrs followed by serial sub-cultivation for 72 hrs by serial dilution technique; format: functional; details: ATCC 6275, 72 h; method in brief: as §4
Aspergillus flavus [27] = test: Antifungal activity against Aspergillus flavus ATCC 9643 incubated for 72 hrs followed by serial sub-cultivation for 72 hrs by serial dilution technique; format: functional; details: ATCC 9643, 72 h; method in brief: as §4
Talaromyces funiculosus [28] = test: Antifungal activity against Penicillium funiculosum ATCC 36839 incubated for 72 hrs followed by serial sub-cultivation for 72 hrs by serial dilution technique; format: functional; details: ATCC 36839, 72 h; method in brief: as §4
Penicillium ochrochloron [29] = test: Antifungal activity against Penicillium ochrochloron ATCC 9112 incubated for 72 hrs followed by serial sub-cultivation for 72 hrs by serial dilution technique; format: functional; details: ATCC 9112, 72 h; method in brief: as §4
Trichoderma viride [30] = test: Antifungal activity against Trichoderma viride IAM 5061 incubated for 72 hrs followed by serial sub-cultivation for 72 hrs by serial dilution technique; format: functional; details: IAM 5061, 72 h; method in brief: as §4
Candida albicans [31] = test: Antifungal activity against Candida albicans isolated from human incubated for 72 hrs followed by serial sub-cultivation for 72 hrs by serial dilution technique; format: functional; method in brief: as §4
Pseudomonas aeruginosa [32] = test: Ratio of ampicillin MIC to compound MIC for Pseudomonas aeruginosa ATCC 27853; format: functional
Aspergillus ochraceus [33] = test: Ratio of bifonazole to compound for Aspergillus ochraceus ATCC 12066; format: functional
Aspergillus niger [34] = test: Ratio of bifonazole to compound for Aspergillus niger ATCC 6275; format: functional
Talaromyces funiculosus [35] = test: Ratio of bifonazole to compound for Penicillium funiculosum ATCC 36839; format: functional
Penicillium ochrochloron [36] = test: Ratio of bifonazole to compound for Penicillium ochrochloron ATCC 9112; format: functional
Trichoderma viride [37] = test: Ratio of bifonazole to compound for Trichoderma viride IAM 5061; format: functional
Candida albicans [38] = test: Ratio of bifonazole to compound for Candida albicans isolated from human; format: functional
Aspergillus ochraceus [39] = test: Ratio of ketoconazole to compound for Aspergillus ochraceus ATCC 12066; format: functional
Aspergillus fumigatus [40] = test: Ratio of ketoconazole to compound for Aspergillus fumigatus isolated from human; format: functional
Penicillium ochrochloron [41] = test: Ratio of ketoconazole to compound for Penicillium ochrochloron ATCC 9112; format: functional
Candida albicans [42] = test: Ratio of ketoconazole to compound for Candida albicans isolated from human; format: functional
Aspergillus ochraceus [43] = test: Antifungal activity against Aspergillus ochraceus after 72 hrs by serial dilution technique

MIC (Staphylococcus aureus [1]): 66.2 µM (≈ 20 µg/mL) | MIC (Bacillus cereus [2]): 66.2 µM (≈ 20 µg/mL) | MIC (Micrococcus flavus [3]): 31.3 µM (≈ 9.47 µg/mL) | MIC (Listeria monocytogenes [4]): 82.8 µM (≈ 25 µg/mL) | MIC (Pseudomonas aeruginosa [5]): 66.2 µM (≈ 20 µg/mL) | MIC (Salmonella typhimurium [6]): 49.7 µM (≈ 15 µg/mL) | MIC (Escherichia coli [7]): 49.7 µM (≈ 15 µg/mL) | MIC (Enterococcus faecalis [8]): 66.2 µM (≈ 20 µg/mL) | MIC (Aspergillus ochraceus [17]): 66.2 µM (≈ 20 µg/mL) | MIC (Aspergillus niger [18]): 33.1 µM (≈ 10 µg/mL) | MIC (Aspergillus flavus [19]): 66.2 µM (≈ 20 µg/mL) | MIC (Talaromyces funiculosus [20]): 33.1 µM (≈ 10 µg/mL) | MIC (Penicillium ochrochloron [21]): 66.2 µM (≈ 20 µg/mL) | MIC (Trichoderma viride [22]): 33.1 µM (≈ 10 µg/mL) | MIC (Candida albicans [23]): 66.2 µM (≈ 20 µg/mL) | MIC (Aspergillus ochraceus [43]): 66.2 µM (≈ 20 µg/mL)
SMILES: CCNc1nc(C)c(C(=O)/C=C/c2ccc(OC)cc2)s1
MBC (Staphylococcus aureus [9]): 99.3 µM (≈ 30 µg/mL) | MBC (Bacillus cereus [10]): 82.8 µM (≈ 25 µg/mL) | MBC (Micrococcus flavus [11]): 82.5 µM (≈ 24.9 µg/mL) | MBC (Listeria monocytogenes [12]): 99.3 µM (≈ 30 µg/mL) | MBC (Pseudomonas aeruginosa [13]): 82.8 µM (≈ 25 µg/mL) | MBC (Salmonella typhimurium [14]): 49.7 µM (≈ 15 µg/mL) | MBC (Escherichia coli [15]): 66.2 µM (≈ 20 µg/mL) | MBC (Enterococcus faecalis [16]): 99.3 µM (≈ 30 µg/mL) | MFC (Aspergillus ochraceus [24]): 82.8 µM (≈ 25 µg/mL) | MFC (Aspergillus fumigatus [25]): 82.8 µM (≈ 25 µg/mL) | MFC (Aspergillus niger [26]): 66.2 µM (≈ 20 µg/mL) | MFC (Aspergillus flavus [27]): 82.8 µM (≈ 25 µg/mL) | MFC (Talaromyces funiculosus [28]): 66.2 µM (≈ 20 µg/mL) | MFC (Penicillium ochrochloron [29]): 82.8 µM (≈ 25 µg/mL) | MFC (Trichoderma viride [30]): 66.2 µM (≈ 20 µg/mL) | MFC (Candida albicans [31]): 82.8 µM (≈ 25 µg/mL) | Ratio (Pseudomonas aeruginosa [32]): 10 | Ratio (Aspergillus ochraceus [33]): 10 | Ratio (Aspergillus niger [34]): 10 | Ratio (Talaromyces funiculosus [35]): 10 | Ratio (Penicillium ochrochloron [36]): 10 | Ratio (Trichoderma viride [37]): 10 | Ratio (Candida albicans [38]): 10 | Ratio (Aspergillus ochraceus [39]): 10 | Ratio (Aspergillus fumigatus [40]): 10 | Ratio (Penicillium ochrochloron [41]): 10 | Ratio (Candida albicans [42]): 10
